pIC50: −log10 of the molar value.
Key:
MCF7 [1] = assay: Antiproliferative activity against human MCF7 cells assessed as inhibition of cell growth incubated for 48 hrs by MTT assay; assay type: functional, cell-based; details: MCF7, 48 h
Outline: (§1)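 Cell lines from NCCS; ~8000 cells/well grown 24 h at 37 °C, 5% CO2, serum-starved 8 h to synchronize, then complete medium restored. Compounds applied at 1, 5, 10 and 25 μM in triplicate for 48 h. MTT added after medium removal, 4 h in dark; formazan dissolved in DMSO, absorbance at 590 nm read as % viability (mean ± S.D.); IC50 in μM.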

A549 = assay: Antiproliferative activity against human A549 cells assessed as inhibition of cell growth incubated for 48 hrs by MTT assay; assay type: functional, cell-based; details: A549, 48 h; outline: as §1
SH-SY5Y [2] = assay: Antiproliferative activity against human SH-SY5Y cells assessed as inhibition of cell growth incubated for 48 hrs by MTT assay; assay type: functional, cell-based; outline: as §1
SH-SY5Y [3] = assay: Cell cycle arrest in human SH-SY5Y cells assessed as cells in G0/G1 phase at 10 uM incubated for 48 hrs by PI staining based flow cytometry analysis (reference value: 53.2 %); assay type: functional
SH-SY5Y [4] = assay: Induction of apoptosis in human SH-SY5Y cells assessed as necrotic cells at 10 uM incubated for 48 hrs by AnnexinV staining based cytofluorimetric analysis (reference value: 0 %); assay type: functional
Outline: (§2)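 SHSY5Y cells grown in 6-well plates and exposed to compounds at 10 μM for 48 h. Cells plus medium centrifuged at 1200 rpm for 5 min, washed in 1× PBS, then incubated with Annexin V/dead cell reagent 30 min at room temperature in dark. Annexin V […] populations quantified on a Muse cytofluorimetric analyzer.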

SH-SY5Y [5] = assay: Induction of apoptosis in human SH-SY5Y cells assessed as late apoptotic cells at 10 uM incubated for 48 hrs by AnnexinV staining based cytofluorimetric analysis (reference value: 0.24 %); assay type: functional; outline: as §2
SH-SY5Y [6] = assay: Cell cycle arrest in human SH-SY5Y cells assessed as cells in G2 phase at 10 uM incubated for 48 hrs by PI staining based flow cytometry analysis (reference value: 31.1 %); assay type: functional
SH-SY5Y [7] = assay: Cell cycle arrest in human SH-SY5Y cells assessed as cells in S phase at 10 uM incubated for 48 hrs by PI staining based flow cytometry analysis (reference value: 16.2 %); assay type: functional
SH-SY5Y [8] = assay: Induction of apoptosis in human SH-SY5Y cells assessed as viable cells at 10 uM incubated for 48 hrs by AnnexinV staining based cytofluorimetric analysis (reference value: 98.6 %); assay type: functional; details: read-out: Activity; outline: as §2
SH-SY5Y [9] = assay: Induction of apoptosis in human SH-SY5Y cells assessed as early apoptotic cells at 10 uM incubated for 48 hrs by AnnexinV staining based cytofluorimetric analysis (reference value: 1.16 %); assay type: functional; outline: as §2
[10] = Cytotoxicity against human HEK293 cells assessed as inhibition of cell growth incubated for 48 hrs by MTT assay; assay type: toxicity, cell-based
MCF7 [11] = assay: Antiproliferative activity against human MCF7 cells assessed as inhibition of cell growth incubated for 72 hrs by SRB assay; assay type: functional, cell-based; details: MCF7, 72 h
HT-29 = assay: Antiproliferative activity against human HT-29 cells assessed as inhibition of cell growth incubated for 72 hrs by SRB assay; assay type: functional, cell-based; details: HT-29, 72 h
L1210 = assay: Antiproliferative activity against mouse L1210 cells assessed as inhibition of cell growth incubated for 72 hrs by tryphan blue staining; assay type: functional, cell-based; details: L1210, 72 h
HeLa = assay: Antiproliferative activity against human HeLa cells assessed as inhibition of cell growth incubated for 72 hrs by tryphan blue staining; assay type: functional, cell-based
NIH3T3 = assay: Antiproliferative activity against mouse NIH3T3 cells assessed as inhibition of cell growth incubated for 72 hrs by tryphan blue staining; assay type: functional, cell-based; details: NIH3T3, 72 h
B16 = assay: Antiproliferative activity against mouse B16 cells assessed as inhibition of cell growth incubated for 72 hrs by tryphan blue staining; assay type: functional, cell-based; details: B16, 72 h

SMILES	pIC50 (MCF7 [1])	pIC50 (A549)	pIC50 (SH-SY5Y [2])	IC50 at 48 h [10] [µM]	further results
Fc1cccc(Cl)c1-c1nc(N2CCOCC2)c2ccccc2n1	< 4.60	4.75	4.66		
CC(C)c1ccc(-c2nc(N3CCOCC3)c3ccccc3n2)cc1	4.98	5.02	4.82		
c1ccc2[nH]c(-c3nc(N4CCOCC4)c4ccccc4n3)cc2c1	< 4.60	4.94	4.84		
COc1cc(-c2nc(N3CCOCC3)c3ccccc3n2)cc(OC)c1OC	5.50	5.07	5.47		Activity (SH-SY5Y [3]): 62.1%; Activity (SH-SY5Y [4]): 19.2%; Activity (SH-SY5Y [5]): 77.6%; Activity (SH-SY5Y [6]): 24.3%; Activity (SH-SY5Y [7]): 14.4%; viability at 10 µM (SH-SY5Y [8]): 0.42%; Activity (SH-SY5Y [9]): 2.71%
CN(C)c1ccc(-c2nc(N3CCOCC3)c3ccccc3n2)cc1	5.19	4.98	5.02	> 25	Activity (SH-SY5Y [3]): 59%; Activity (SH-SY5Y [4]): 19%; Activity (SH-SY5Y [5]): 78.2%; Activity (SH-SY5Y [6]): 26.2%; Activity (SH-SY5Y [7]): 15.3%; viability at 10 µM (SH-SY5Y [8]): 0.55%; Activity (SH-SY5Y [9]): 2.23%
COc1ccc(-c2nc(N3CCOCC3)c3ccccc3n2)cc1	5.30	4.68	< 4.60	> 25	
Oc1ccc(-c2nc(N3CCOCC3)c3ccccc3n2)cc1	5.25	4.90	4.69	> 25	
O=C1Nc2ccc(F)cc2/C1=N/Nc1nc(-c2ccccc2)nc2ccccc12					pIC50 (MCF7 [11]): 5.13; pIC50 (HT-29): 4.84
CSc1ccc(-c2nc(N3CCOCC3)c3ccccc3n2)cc1	4.99	4.75	4.61		
Fc1ccccc1-c1nc(N2CCOCC2)c2ccccc2n1	< 4.60	4.97	< 4.60		
O=[N+]([O-])c1ccc(-c2nnc3c4cc(Cl)ccc4nc(N4CCOCC4)n23)s1					pIC50 (L1210): 6.24; pIC50 (HeLa): 5.19; pIC50 (NIH3T3): 5.56; pIC50 (B16): 6.62
c1ccc(-c2nc(N3CCOCC3)c3ccccc3n2)cc1	< 4.60	5.02	< 4.60		
FC(F)(F)c1ccc(-c2nc(N3CCOCC3)c3ccccc3n2)cc1	5.17	5.01	4.80	> 25	
N#Cc1ccc(-c2nc(N3CCOCC3)c3ccccc3n2)cc1	< 4.60	4.96	< 4.60		
COc1cc2c(c(OC)c1OC)-c1ccc(OC)c(=O)cc1[C@@H](NC(C)=O)CC2 [COLCHICINE]	5.28	5.29	5.10	> 25	
Cc1ccc(-c2nc(N3CCOCC3)c3ccccc3n2)cc1	5.31	4.72	4.74		
